Test [1] concerns the target T1, Endothelin receptor type B (Homo sapiens, UniProt P24530).
T1 sequence (P24530 whole entry): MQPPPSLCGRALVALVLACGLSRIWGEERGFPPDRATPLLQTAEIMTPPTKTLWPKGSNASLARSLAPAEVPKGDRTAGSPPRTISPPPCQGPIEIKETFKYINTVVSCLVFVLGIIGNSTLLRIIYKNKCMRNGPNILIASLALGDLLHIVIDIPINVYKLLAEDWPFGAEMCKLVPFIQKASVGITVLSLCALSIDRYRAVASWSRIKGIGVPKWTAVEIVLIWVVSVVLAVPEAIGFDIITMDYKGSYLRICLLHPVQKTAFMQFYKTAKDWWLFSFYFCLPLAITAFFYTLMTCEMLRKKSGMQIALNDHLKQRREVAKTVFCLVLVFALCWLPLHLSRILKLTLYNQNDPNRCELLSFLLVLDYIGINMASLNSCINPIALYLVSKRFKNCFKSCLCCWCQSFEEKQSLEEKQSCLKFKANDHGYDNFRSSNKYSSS
Briefly: Inhibition of [125I]ET1 binding to cloned human ET-B receptor. Put shortly:
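Membranes from CHO cells stably expressing cloned human ET-B receptor (0.05 μg per tube) incubated with [125I]ET-1 (0.3 nM), without or with rising concentrations of unlabeled ligand, 30 °C for 1 h. Filtration separated bound from free, gamma counting. Nonspecific binding 2-5%. Apparent Ki derived from competition curves, n ≥ 3.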

Test [2] concerns the target T2, Endothelin-1 receptor (Homo sapiens, UniProt P25101).
T2 sequence (P25101 whole entry): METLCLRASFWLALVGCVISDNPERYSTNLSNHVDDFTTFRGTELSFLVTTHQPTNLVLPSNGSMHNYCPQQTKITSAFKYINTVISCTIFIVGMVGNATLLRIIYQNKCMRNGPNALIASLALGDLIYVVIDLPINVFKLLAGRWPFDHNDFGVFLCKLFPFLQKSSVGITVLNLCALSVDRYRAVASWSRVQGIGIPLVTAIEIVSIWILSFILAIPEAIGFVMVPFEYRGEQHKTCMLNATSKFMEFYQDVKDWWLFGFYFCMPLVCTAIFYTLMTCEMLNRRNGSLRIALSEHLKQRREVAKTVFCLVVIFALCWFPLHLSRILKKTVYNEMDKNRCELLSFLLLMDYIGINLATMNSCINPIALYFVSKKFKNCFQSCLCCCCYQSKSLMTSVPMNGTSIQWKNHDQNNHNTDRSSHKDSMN
As to the kind of experiment: Inhibition of [125I]ET1 binding to cloned human ET-A receptor. Put shortly:
(§1)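 Membranes from CHO cells stably expressing cloned human ET-A receptor (0.5 μg per tube) incubated with [125I]ET-1 (0.3 nM) alone or with increasing unlabeled ligand, 1 h at 30 °C. Bound and free separated by filtration and counted by γ-counter. Nonspecific binding 8-25%. Apparent Ki from competition curves, n ≥ 3.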

In test [3] the target is T2, Endothelin-1 receptor. Briefly: Inhibition of [125I]ET1 binding to cloned human Endothelin A receptor. Put shortly:
as §1

By pKi is commonly meant the Ki on a negative log10 scale, so that one unit is a factor of ten. Read a low pKi as a large Ki.

Structures are written as SMILES. pKi: −log10 of the molar value. Where only a bound is given, the exact number is not on record here.

On to `O=C(O)[C@H]1[C@H](c2ccccc2)c2ccccc2[C@@H]1c1ccccc1`, for which the figures for the negative logarithm of the Ki (pKi) (in test [1]; at Endothelin-1 receptor [2]) were less than 4.52 and 4.95, respectively.
The corresponding values for `CCCOc1ccc2c(c1)[C@@H](c1ccc(OC)cc1)[C@H](C(=O)O)[C@H]2c1ccc2c(c1)OCO2` are 5.98 and 7.95.
With `COc1ccc([C@H]2c3ccccc3[C@@H](c3ccccc3)[C@@H]2C(=O)O)cc1`, the negative-log Ki (pKi) was less than 4.52 in test [1] and 5.25 at Endothelin-1 receptor [3].
On to `CCCOc1ccc2c(c1)[C@@H](c1ccc(OC)cc1OCC(=O)O)[C@H](C(=O)O)[C@H]2c1ccc2c(c1)OCO2` [SB-209670], for which the results for the pKi (in test [1]; on Endothelin-1 receptor [2]) were 7.83 and 9.37, respectively.
As for `COc1ccc([C@H]2c3ccccc3[C@@H](c3ccc4c(c3)OCO4)[C@@H]2C(=O)O)cc1`, the pKi in test [1] is 6.12; on Endothelin-1 receptor [2], 7.37.
The corresponding values for `COc1ccc([C@@H]2c3cc(O)ccc3[C@H](c3ccc4c(c3)OCO4)[C@H]2C(=O)O)cc1` are 6.32 and 7.82.
The corresponding values for `COc1ccc([C@@H]2c3ccccc3[C@H](c3ccc(OC)cc3)[C@H]2C(=O)O)cc1` are 5.61 and 6.37.
